Experimental data published in paper PMC12238435 (EJNMMI Radiopharmacy and Chemistry, 2025).
Where two headings read alike, the source gives them in different places.

How the values were obtained:
[1] = tested on: monocarboxylate transporter 1 (MCT1); conditions: AZD3965 1.1 mg/kg; same mouse model; ref Dillemuth et al. [2025]; cited from earlier work
[2] = tested on: intracranial BT12 glioblastoma xenografts; assay: PET imaging of mice with intracranial BT12 glioblastoma xenografts; format: in vivo, mouse; conditions: for SUV in healthy brain: i.v.
Summary of the method: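 Mice were imaged 21 days after intracranial BT12 inoculation, under 1–2% isoflurane on a heating pad. Non-contrast HRCT came first, then the tracer (4.70 ± 0.44 MBq, 0.10 ± 0.06 µg) i.v. via tail-vein cannula and 60-min dynamic list-mode PET. For blocking, the MCT1 inhibitor (1.1 mg/kg) was given i.v. 15 min before tracer. SUV was corrected for injected dose, body weight and tail/cannula residue; TBR was also derived. Data are mean ± SD, unpaired t-test.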

[3] = ref Dillemuth et al. [2025]; cited from earlier work
[4] = Ex vivo biodistribution in mice with glioblastoma; set-up: species or system mouse; conditions: no blocking, 60 min postinjection, gamma counting, mean, n=7 ([18F]FNA-N-CooP), n=4 ([18F]FNA)
[5] = In vivo stability analysis; set-up: species or system mouse; conditions: mice with BT12 glioblastoma, i.v.
Summary of the method: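 After 60-min dynamic PET following tail-vein i.v. injection of the 18F-labelled peptide tracer, heparinized blood was centrifuged (2,100 × g, 5 min). Plasma was deproteinized with an equal volume of acetonitrile (14,000 × g, 3 min, RT), and fractions were gamma-counted. Protein-free plasma and acetonitrile-extracted brain homogenate were run on radio-HPLC (C18, 0.1% TFA water/acetonitrile, 12–80% B gradient). Peaks were assigned by reference retention times and co-injection.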

[6] = PET, glioblastoma mice, no blocking, mean ± SD, n = 4
[7] = PET, no blocking, single mouse (one of two)

## Cc1[nH]nc(C(F)(F)F)c1Cc1sc2c(c1C(=O)N1C[C@](C)(O)CO1)c(=O)n(C)c(=O)n2C(C)C [AZD3965]
[1]
  reduction of glioblastoma uptake of [^18F]FNA: 76%

## O=C(O)c1ccc([18F])nc1 [[^18F]FNA, 6-[^18F]fluoronicotinic acid, reference compound]
[2]; [6]
  tumor-to-brain ratio (TBR): 1.51 ± 0.08
  SUV in healthy brain: 0.59 ± 0.05
[3]
  in vivo stability: stable in vivo

## FB-CGLSGLGVA-NH2 [[^18F]FB-N-CooP]
[2]; [7]
  TBR: 1.28
  tumor SUV: 0.16

## FNA-CGLSGLGVA-NH2 [[^18F]FNA-N-CooP]
[2]; AZD3965 1.1 mg/kg i.v. 15 min before tracer, single mouse (one of two)
  SUV in tumor, blocking with AZD3965: 0.17
[2]; [6]
  SUV in healthy brain: 0.11 ± 0.02
[4]
  %ID/g Kidney: 8.88 ± 6.16 %ID/g
  %ID/g Urine: 772.29 ± 373.58 %ID/g
[5]
  in vivo stability: not stable in vivo
